Results reported in publication PMC5689159 (Biochemistry and Biophysics Reports, 2016).

Columns and labels:
[1] = biological target: litchi lectin; experiment: tryptophan fluorescence quenching; type: binding, Litchi chinensis; details: free lectin; 150 mM NaCl, 10 mM CaCl2, pH 7.5, 298 K; n = 0.9
Procedure, shortened: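 Steady-state fluorescence emission spectra of dilute lectin solutions (10−4−10−6 M) recorded at 298 K in 1 cm path-length quartz cells on a fluorescence spectrophotometer. UV–vis absorption spectra were taken under the same conditions.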

[2] = biological target: litchi lectin (Litchi chinensis seed lectin) (Litchi chinensis); experiment: native gel or EMSA

OC[C@H]1O[C@H](O[C@H]2[C@H](O)[C@@H](O)C(O)O[C@@H]2CO)[C@H](O)[C@@H](O)[C@@H]1O (some centres unmarked) [maltose]
Ka/ (10^4) (M^-1) [1]: 4.9 (±0.2)×10^4

litchi lectin (Litchi chinensis seed lectin) (natural protein)
stoichiometry N [2]: 2
